{
  "source": "ChEMBL document CHEMBL1909581",
  "about": "“Growth inhibition of human lung cancer cells via down-regulation of epidermal growth factor receptor signaling by yuanhuadine, a daphnane diterpene from Daphne genkwa” (J Nat Prod, 2011)",
  "format_in_all_cases": "functional, cell-based",
  "key": {"NCI-H1993": {"tested_on": "NCI-H1993", "assay": "Antiproliferative activity against human NCI-H1993 cells after 3 days by SRB assay", "conditions": "NCI-H1993, 72 h"}, "SK-MES-1": {"tested_on": "SK-MES-1", "assay": "Antiproliferative activity against human SK-MES cells after 3 days by SRB assay", "conditions": "SK-MES-1, 72 h", "outline": "(§1)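 Cells seeded at 5 × 10^4 cells/mL and exposed to a range of concentrations for 3 days. Fixed with 10% TCA, then SRB stain read. Growth expressed as % of solvent-treated control. IC50 obtained by nonlinear regression of percent survival versus concentration.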"}, "[1]": {"assay": "Antiproliferative activity against human H1299 cells after 3 days by SRB assay", "conditions": "NCI-H1299, 72 h", "outline": "as §1"}, "NCI-H358": {"tested_on": "NCI-H358", "assay": "Antiproliferative activity against human NCI-H358 cells after 3 days by SRB assay", "conditions": "NCI-H358, 72 h", "outline": "as §1"}, "A549": {"tested_on": "A549", "assay": "Antiproliferative activity against human A549 cells after 3 days by SRB assay", "conditions": "A549, 72 h", "outline": "as §1"}, "NCI-H292": {"tested_on": "NCI-H292", "assay": "Antiproliferative activity against human NCI-H292 cells after 3 days by SRB assay", "conditions": "NCI-H292, 72 h"}},
  "data": [
    {"smiles": "Cc1c2ccncc2c(C)c2c1[nH]c1ccccc12", "note": "[ELLIPTECINE]", "values": [
      {"measurement": "IC50", "setting": "NCI-H1993", "result": 200, "unit": "nM"},
      {"measurement": "IC50", "setting": "SK-MES-1", "result": 200, "unit": "nM"},
      {"measurement": "IC50", "setting": "[1]", "result": 600, "unit": "nM"},
      {"measurement": "IC50", "setting": "NCI-H358", "result": 800, "unit": "nM"},
      {"measurement": "IC50", "setting": "A549", "result": 1100, "unit": "nM"},
      {"measurement": "IC50", "setting": "NCI-H292", "result": 1000, "unit": "nM"}
    ]}
  ]
}
